ChEMBL document CHEMBL3351385, “Synthesis and preliminary mechanistic evaluation of 5-(p-tolyl)-1-(quinolin-2-yl)pyrazole-3-carboxylic acid amides with potent antiproliferative activity on human cancer cell lines” (Eur J Med Chem, 2014)

Columns and labels:
[1] = molecular target: Mitogen-activated protein kinase 1 (Homo sapiens) (UniProt P28482); assay: Inhibition of ERK2 (unknown origin) assessed as remaining enzyme activity at 10 uM by radioactive [33P]-ATP filter binding assay
Method in brief: (§1)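 A single 10 µM concentration was tested across a 140-kinase panel. Activity was measured by a radioactive 33P-ATP filter-binding assay run at the International Center for Kinase Profiling, University of Dundee.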

[2] = molecular target: Mitogen-activated protein kinase 11 (Homo sapiens) (UniProt Q15759); assay: Inhibition of p38beta (unknown origin) assessed as remaining enzyme activity at 10 uM by radioactive [33P]-ATP filter binding assay
Chain of Mitogen-activated protein kinase 11 (Homo sapiens) (Q15759 whole entry): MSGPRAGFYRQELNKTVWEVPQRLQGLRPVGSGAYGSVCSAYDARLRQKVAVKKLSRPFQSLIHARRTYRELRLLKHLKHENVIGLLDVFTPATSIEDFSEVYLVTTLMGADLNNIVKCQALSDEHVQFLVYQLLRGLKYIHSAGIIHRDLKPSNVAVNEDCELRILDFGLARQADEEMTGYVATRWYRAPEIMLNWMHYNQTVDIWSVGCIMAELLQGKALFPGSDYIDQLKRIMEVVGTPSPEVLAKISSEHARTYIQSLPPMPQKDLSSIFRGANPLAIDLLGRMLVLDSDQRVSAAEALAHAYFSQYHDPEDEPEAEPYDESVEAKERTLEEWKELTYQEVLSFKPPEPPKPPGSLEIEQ

[3] = molecular target: Ribosomal protein S6 kinase alpha-3 (Homo sapiens) (UniProt P51812); assay: Inhibition of RSK2 (unknown origin) assessed as remaining enzyme activity at 10 uM by radioactive [33P]-ATP filter binding assay
Chain of Ribosomal protein S6 kinase alpha-3 (Homo sapiens) (P51812 whole entry): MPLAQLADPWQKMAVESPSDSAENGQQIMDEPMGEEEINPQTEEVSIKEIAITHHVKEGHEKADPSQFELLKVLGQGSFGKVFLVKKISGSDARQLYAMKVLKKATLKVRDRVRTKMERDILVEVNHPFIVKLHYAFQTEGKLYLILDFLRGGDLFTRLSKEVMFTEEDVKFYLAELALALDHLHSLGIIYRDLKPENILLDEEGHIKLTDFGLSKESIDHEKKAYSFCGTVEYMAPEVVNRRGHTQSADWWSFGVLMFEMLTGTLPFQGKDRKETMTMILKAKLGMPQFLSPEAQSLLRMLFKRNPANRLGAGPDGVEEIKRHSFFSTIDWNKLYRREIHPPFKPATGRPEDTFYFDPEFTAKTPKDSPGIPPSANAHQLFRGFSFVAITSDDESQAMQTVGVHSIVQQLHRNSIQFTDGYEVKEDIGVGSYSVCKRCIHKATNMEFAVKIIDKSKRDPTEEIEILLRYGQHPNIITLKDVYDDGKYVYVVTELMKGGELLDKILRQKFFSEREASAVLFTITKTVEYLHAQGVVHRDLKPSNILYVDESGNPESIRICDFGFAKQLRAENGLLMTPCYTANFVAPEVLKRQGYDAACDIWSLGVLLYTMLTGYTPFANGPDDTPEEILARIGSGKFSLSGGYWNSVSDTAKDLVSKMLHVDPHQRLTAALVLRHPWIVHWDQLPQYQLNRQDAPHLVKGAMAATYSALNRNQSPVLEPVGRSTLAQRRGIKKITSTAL

[4] = molecular target: Serine/threonine-protein kinase N2 (Homo sapiens) (UniProt Q16513); assay: Inhibition of PRK2 (unknown origin) assessed as remaining enzyme activity at 10 uM by radioactive [33P]-ATP filter binding assay
[5] = molecular target: MAP kinase-interacting serine/threonine-protein kinase 2 (Homo sapiens) (UniProt Q9HBH9); assay: Inhibition of MNK2 (unknown origin) assessed as remaining enzyme activity at 10 uM by radioactive [33P]-ATP filter binding assay
Chain of MAP kinase-interacting serine/threonine-protein kinase 2 (Homo sapiens) (Q9HBH9 whole entry, looked up): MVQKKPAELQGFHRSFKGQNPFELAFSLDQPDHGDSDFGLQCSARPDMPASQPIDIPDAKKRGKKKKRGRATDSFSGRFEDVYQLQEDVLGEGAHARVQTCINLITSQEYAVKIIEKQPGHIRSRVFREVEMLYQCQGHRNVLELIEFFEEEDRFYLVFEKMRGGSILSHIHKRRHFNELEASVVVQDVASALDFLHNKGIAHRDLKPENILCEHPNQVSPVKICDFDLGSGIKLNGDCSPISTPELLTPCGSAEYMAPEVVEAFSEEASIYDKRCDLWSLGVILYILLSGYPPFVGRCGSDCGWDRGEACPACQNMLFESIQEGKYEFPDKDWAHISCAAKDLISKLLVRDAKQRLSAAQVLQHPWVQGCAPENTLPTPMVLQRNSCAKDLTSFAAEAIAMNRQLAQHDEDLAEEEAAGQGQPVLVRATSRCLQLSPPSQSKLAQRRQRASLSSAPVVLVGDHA

[6] = molecular target: CDK2/Cyclin A2 (Homo sapiens) (UniProt P24941+P20248); assay: Inhibition of CDK2/Cyclin A (unknown origin) assessed as remaining enzyme activity at 10 uM by radioactive [33P]-ATP filter binding assay; type: protein-complex assay; method in brief: as §1
[7] = molecular target: Aurora kinase B (Homo sapiens) (UniProt Q96GD4); assay: Inhibition of Aurora B (unknown origin) assessed as remaining enzyme activity at 10 uM by radioactive [33P]-ATP filter binding assay; method in brief: as §1
[8] = molecular target: Serine/threonine-protein kinase STK11 (Homo sapiens) (UniProt Q15831); assay: Inhibition of LKB1 (unknown origin) assessed as remaining enzyme activity at 10 uM by radioactive [33P]-ATP filter binding assay
[9] = molecular target: MAP/microtubule affinity-regulating kinase 3 (Homo sapiens) (UniProt P27448); assay: Inhibition of MARK3 (unknown origin) assessed as remaining enzyme activity at 10 uM by radioactive [33P]-ATP filter binding assay
Chain of MAP/microtubule affinity-regulating kinase 3 (Homo sapiens) (P27448 whole entry, looked up): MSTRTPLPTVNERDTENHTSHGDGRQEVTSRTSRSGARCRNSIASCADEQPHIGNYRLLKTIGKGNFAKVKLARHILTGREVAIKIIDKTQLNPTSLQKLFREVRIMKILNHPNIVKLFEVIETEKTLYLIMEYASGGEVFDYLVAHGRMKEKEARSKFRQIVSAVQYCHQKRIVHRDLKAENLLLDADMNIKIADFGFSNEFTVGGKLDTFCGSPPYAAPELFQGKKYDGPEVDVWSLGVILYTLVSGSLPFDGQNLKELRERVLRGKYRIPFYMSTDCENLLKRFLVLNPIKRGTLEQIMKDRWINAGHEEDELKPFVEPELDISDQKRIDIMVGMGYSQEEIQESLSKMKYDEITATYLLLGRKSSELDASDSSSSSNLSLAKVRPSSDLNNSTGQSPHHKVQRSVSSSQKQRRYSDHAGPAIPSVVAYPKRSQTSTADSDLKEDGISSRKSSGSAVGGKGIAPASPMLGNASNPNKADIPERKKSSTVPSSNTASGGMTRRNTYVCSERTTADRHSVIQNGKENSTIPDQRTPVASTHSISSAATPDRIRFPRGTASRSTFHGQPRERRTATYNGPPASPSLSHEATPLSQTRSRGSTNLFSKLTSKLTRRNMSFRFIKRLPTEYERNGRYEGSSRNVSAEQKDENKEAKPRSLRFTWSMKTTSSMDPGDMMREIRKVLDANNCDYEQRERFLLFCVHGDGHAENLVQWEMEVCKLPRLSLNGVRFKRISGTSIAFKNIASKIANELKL

[10] = molecular target: Tyrosine-protein kinase CSK (Homo sapiens) (UniProt P41240); assay: Inhibition of CSK (unknown origin) assessed as remaining enzyme activity at 10 uM by radioactive [33P]-ATP filter binding assay; method in brief: as §1
Chain of Tyrosine-protein kinase CSK (Homo sapiens) (P41240 2-450 limits assumed): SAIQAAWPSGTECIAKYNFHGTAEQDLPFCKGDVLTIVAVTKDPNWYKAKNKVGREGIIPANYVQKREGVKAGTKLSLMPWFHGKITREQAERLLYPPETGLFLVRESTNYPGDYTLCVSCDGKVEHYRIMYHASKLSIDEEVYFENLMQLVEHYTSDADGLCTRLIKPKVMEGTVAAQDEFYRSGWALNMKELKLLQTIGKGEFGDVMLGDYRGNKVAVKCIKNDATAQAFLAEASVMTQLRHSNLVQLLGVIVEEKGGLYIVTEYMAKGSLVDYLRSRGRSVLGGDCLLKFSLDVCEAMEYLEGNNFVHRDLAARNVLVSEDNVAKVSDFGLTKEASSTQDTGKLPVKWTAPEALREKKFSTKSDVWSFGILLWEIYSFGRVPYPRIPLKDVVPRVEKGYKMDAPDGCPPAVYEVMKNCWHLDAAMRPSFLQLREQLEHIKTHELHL

[11] = molecular target: Tyrosine-protein kinase Yes (Homo sapiens) (UniProt P07947); assay: Inhibition of YES1 (unknown origin) assessed as remaining enzyme activity at 10 uM by radioactive [33P]-ATP filter binding assay
[12] = molecular target: Tyrosine-protein kinase SYK (Homo sapiens) (UniProt P43405); assay: Inhibition of SYK (unknown origin) assessed as remaining enzyme activity at 10 uM by radioactive [33P]-ATP filter binding assay
[13] = molecular target: Tyrosine-protein kinase ZAP-70 (Homo sapiens) (UniProt P43403); assay: Inhibition of ZAP70 (unknown origin) assessed as remaining enzyme activity at 10 uM by radioactive [33P]-ATP filter binding assay
[14] = molecular target: Protein-tyrosine kinase 6 (Homo sapiens) (UniProt Q13882); assay: Inhibition of BRK (unknown origin) assessed as remaining enzyme activity at 10 uM by radioactive [33P]-ATP filter binding assay; method in brief: as §1
[15] = molecular target: Ephrin type-B receptor 3 (Homo sapiens) (UniProt P54753); assay: Inhibition of EPHB3 (unknown origin) assessed as remaining enzyme activity at 10 uM by radioactive [33P]-ATP filter binding assay; method in brief: as §1
Chain of Ephrin type-B receptor 3 (Homo sapiens) (P54753 whole entry): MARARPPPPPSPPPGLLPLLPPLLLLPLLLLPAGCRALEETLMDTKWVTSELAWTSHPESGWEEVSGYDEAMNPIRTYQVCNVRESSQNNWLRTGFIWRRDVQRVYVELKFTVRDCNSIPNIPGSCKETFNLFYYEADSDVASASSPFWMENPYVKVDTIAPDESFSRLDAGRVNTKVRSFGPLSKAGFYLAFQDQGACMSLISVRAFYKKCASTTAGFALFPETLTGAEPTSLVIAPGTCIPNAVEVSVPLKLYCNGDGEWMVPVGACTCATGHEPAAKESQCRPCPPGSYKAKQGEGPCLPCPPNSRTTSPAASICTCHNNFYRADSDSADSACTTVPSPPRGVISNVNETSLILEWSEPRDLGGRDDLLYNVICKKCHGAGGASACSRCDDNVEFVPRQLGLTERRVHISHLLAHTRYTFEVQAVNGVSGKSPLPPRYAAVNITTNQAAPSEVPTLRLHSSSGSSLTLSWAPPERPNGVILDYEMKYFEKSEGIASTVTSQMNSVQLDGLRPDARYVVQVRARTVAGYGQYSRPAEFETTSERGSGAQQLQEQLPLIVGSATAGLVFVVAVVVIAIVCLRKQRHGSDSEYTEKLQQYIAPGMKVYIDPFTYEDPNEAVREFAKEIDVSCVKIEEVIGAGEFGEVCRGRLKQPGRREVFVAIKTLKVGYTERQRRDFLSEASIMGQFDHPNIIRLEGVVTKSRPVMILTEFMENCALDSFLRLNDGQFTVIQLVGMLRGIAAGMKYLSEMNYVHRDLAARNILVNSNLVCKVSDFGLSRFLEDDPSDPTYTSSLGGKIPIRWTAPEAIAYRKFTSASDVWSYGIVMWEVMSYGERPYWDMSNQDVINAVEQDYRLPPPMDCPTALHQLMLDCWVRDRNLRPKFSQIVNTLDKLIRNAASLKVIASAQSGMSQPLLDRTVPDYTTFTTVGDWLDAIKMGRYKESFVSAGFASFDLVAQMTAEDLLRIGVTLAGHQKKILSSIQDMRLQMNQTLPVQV

[16] = molecular target: Insulin-like growth factor 1 receptor (Homo sapiens) (UniProt P08069); assay: Inhibition of IGF1R (unknown origin) assessed as remaining enzyme activity at 10 uM by radioactive [33P]-ATP filter binding assay
[17] = molecular target: Insulin receptor (Homo sapiens) (UniProt P06213); assay: Inhibition of IR (unknown origin) assessed as remaining enzyme activity at 10 uM by radioactive [33P]-ATP filter binding assay
[18] = molecular target: Serine/threonine-protein kinase PINK1, mitochondrial (Homo sapiens) (UniProt Q9BXM7); assay: Inhibition of PINK (unknown origin) assessed as remaining enzyme activity at 10 uM by radioactive [33P]-ATP filter binding assay
[19] = molecular target: Casein kinase I isoform gamma-2 (Homo sapiens) (UniProt P78368); assay: Inhibition of CK1gamma2 (unknown origin) assessed as remaining enzyme activity at 10 uM by radioactive [33P]-ATP filter binding assay; method in brief: as §1
[20] = molecular target: Serine/threonine-protein kinase pim-1 (Homo sapiens) (UniProt P11309); assay: Inhibition of PIM1 (unknown origin) assessed as remaining enzyme activity at 10 uM by radioactive [33P]-ATP filter binding assay
[21] = molecular target: Serine/threonine-protein kinase pim-2 (Homo sapiens) (UniProt Q9P1W9); assay: Inhibition of PIM2 (unknown origin) assessed as remaining enzyme activity at 10 uM by radioactive [33P]-ATP filter binding assay
[22] = molecular target: SRSF protein kinase 1 (Homo sapiens) (UniProt Q96SB4); assay: Inhibition of SRPK1 (unknown origin) assessed as remaining enzyme activity at 10 uM by radioactive [33P]-ATP filter binding assay
[23] = molecular target: Serine/threonine-protein kinase 3 (Homo sapiens) (UniProt Q13188); assay: Inhibition of MST2 (unknown origin) assessed as remaining enzyme activity at 10 uM by radioactive [33P]-ATP filter binding assay
Chain of Serine/threonine-protein kinase 3 (Homo sapiens) (Q13188 whole entry): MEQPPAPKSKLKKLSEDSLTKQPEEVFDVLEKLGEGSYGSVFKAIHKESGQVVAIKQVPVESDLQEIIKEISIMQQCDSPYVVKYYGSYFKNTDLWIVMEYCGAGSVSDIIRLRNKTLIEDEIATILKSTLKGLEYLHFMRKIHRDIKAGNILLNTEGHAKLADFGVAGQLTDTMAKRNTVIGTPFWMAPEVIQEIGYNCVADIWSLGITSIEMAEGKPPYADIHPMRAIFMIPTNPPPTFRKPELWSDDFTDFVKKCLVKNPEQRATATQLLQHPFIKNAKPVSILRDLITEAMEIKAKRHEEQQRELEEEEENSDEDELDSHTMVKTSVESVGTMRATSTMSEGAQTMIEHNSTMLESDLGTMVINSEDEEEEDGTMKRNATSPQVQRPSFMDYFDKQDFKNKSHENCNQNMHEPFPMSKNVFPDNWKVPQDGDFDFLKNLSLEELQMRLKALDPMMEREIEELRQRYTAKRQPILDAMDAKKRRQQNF

[24] = molecular target: Serine/threonine-protein kinase 24 (Homo sapiens) (UniProt Q9Y6E0); assay: Inhibition of MST3 (unknown origin) assessed as remaining enzyme activity at 10 uM by radioactive [33P]-ATP filter binding assay
[25] = molecular target: Mitogen-activated protein kinase kinase kinase kinase 5 (Homo sapiens) (UniProt Q9Y4K4); assay: Inhibition of MAP4K5 (unknown origin) assessed as remaining enzyme activity at 10 uM by radioactive [33P]-ATP filter binding assay
[26] = molecular target: Mitogen-activated protein kinase kinase kinase 11 (Homo sapiens) (UniProt Q16584); assay: Inhibition of MLK3 (unknown origin) assessed as remaining enzyme activity at 10 uM by radioactive [33P]-ATP filter binding assay
[27] = molecular target: Interleukin-1 receptor-associated kinase 1 (Homo sapiens) (UniProt P51617); assay: Inhibition of IRAK1 (unknown origin) assessed as remaining enzyme activity at 10 uM by radioactive [33P]-ATP filter binding assay
Chain of Interleukin-1 receptor-associated kinase 1 (Homo sapiens) (P51617 whole entry, looked up): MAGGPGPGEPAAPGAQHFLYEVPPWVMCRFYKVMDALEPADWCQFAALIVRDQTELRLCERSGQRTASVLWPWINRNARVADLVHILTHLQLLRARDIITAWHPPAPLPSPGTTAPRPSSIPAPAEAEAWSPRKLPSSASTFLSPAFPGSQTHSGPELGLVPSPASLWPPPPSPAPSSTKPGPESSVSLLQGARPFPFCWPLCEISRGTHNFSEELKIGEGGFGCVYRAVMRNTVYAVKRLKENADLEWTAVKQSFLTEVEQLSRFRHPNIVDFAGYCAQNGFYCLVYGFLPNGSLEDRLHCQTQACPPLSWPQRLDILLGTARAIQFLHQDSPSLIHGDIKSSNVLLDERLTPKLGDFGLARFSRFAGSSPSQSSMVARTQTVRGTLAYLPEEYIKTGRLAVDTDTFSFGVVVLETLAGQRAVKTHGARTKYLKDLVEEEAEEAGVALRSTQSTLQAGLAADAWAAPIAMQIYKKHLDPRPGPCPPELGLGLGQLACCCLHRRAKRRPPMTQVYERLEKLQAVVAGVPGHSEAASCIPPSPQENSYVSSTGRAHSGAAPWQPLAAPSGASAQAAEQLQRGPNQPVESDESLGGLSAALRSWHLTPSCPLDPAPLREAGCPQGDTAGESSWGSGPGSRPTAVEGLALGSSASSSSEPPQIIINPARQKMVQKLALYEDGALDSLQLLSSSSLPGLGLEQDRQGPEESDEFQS

[28] = molecular target: Mitogen-activated protein kinase kinase kinase 7, TAK1 (Homo sapiens) (UniProt O43318); assay: Inhibition of TAK1 (unknown origin) assessed as remaining enzyme activity at 10 uM by radioactive [33P]-ATP filter binding assay

Activity [1]: 115%
Activity [2]: 107%
Activity [3]: 86%
Activity [4]: 98%
Activity [5]: 109%
Activity [6]: 102%
Activity [7]: 104%
Activity [8]: 115%
Activity [9]: 103%
Activity [10]: 109%
Activity [11]: 108%
Activity [12]: 97%
Activity [13]: 115%
Activity [14]: 109%
Activity [15]: 109%
Activity [16]: 98%
Activity [17]: 96%
Activity [18]: 114%
Activity [19]: 99%
Activity [20]: 118%
Activity [21]: 114%
Activity [22]: 104%
Activity [23]: 104%
Activity [24]: 106%
Activity [25]: 87%
Activity [26]: 76%
Activity [27]: 109%
Activity [28]: 91%
SMILES: Cc1ccc(-c2cc(C(=O)Nc3ccnc(Cl)c3)nn2-c2ccc3ccccc3n2)cc1
